# CSC inhib: blocks cancer stem cells; cancer stem cell-like cells viability, luminescence; inhibition, % at 7.5 µM; 1.1% of 300,000 active; in the data active means inhibition above about 75%; tested in HMLE shEcad cells
# Mot1-301 SUMO: blocks SUMOylation pathway, rescuing yeast Mot1-301 growth; S. cerevisiae Mot1-301 growth rescue, ATP luminescence, 38.5C; percent above DMSO median, 100 means doubled; growth rescue, % at 18.8 µM; 1% of 320,000 active; AID 2716;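 active means every valid replicate shows activation above 250% relative to neutral control wells; inactive means the rest, any valid replicate at or below 250%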;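 further: OY570 slx delta 5 strain wells were the positive control but not used for scaling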
# T cruzi inh: T. cruzi replication inhibition. T. cruzi beta-gal in NIH3T3, luminescence, 90 h. inhibition, % (no concentration beside the values). 1.4% of 300,000 active. AID 1885;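 active means mean inhibition across valid replicates above about 55%, limit read from the data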;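 further: signal also drops with host cell toxicity which is not excluded here; 0% = plate median of DMSO wells and 100% = zero luminescence signal; higher percent means less beta-gal luminescence so fewer parasites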
#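 Test system: β-gal T. cruzi (Tulahuen C4) inside NIH/3T3 cells / Quantity: 5,000 cells/well / Measured by: luminescence from GalScreen with 0.05% NP40, read after 60 min / Medium: DMEM plus 2% FBS / Measure: parasite load inhibition, % / Reagent: Tulahuen C4 trypomastigotes, 5000/well / Schedule: co-culture of at least 90 h after 3 h attachment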
# Beta apoptosis: blocks beta cell apoptosis; protection from apoptosis, % (test concentration not listed); 0.8% of 300,000 active; AID 435005; INS-1E cytokine-induced death, ATP luminescence, 48 h; percent of positive-control rescue, neutral wells zero;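 active means Every replicate reaches about 75%, or at least half do and their mean reaches it too, limit read from the data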;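 further: 0% = cytokine-treated negative control wells and 100% = positive control rescue; higher means more ATP so stronger rescue from cytokine killing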
# Efflux pump inh: antifungal efflux pump inhibition, Nile Red retention; inhibition, % at 10 µM; 0.44% of 330,000 active; S. cerevisiae Candida pump triplex;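 active means plate passing quality check with inhibition over a set limit, or well fluorescence over plate mean plus 4 SD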;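 further: Nile Red retained in pooled yeast measured as flow cytometry median fluorescence; 0% = buffer negative control and 100% = Enniatin B positive control; higher means more Nile Red kept so more efflux inhibition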
# WT yeast gro inh: growth inhibition of WT yeast, mitochondrial fusion screen; mitochondrial fusion phenotypic screen, WT strain; inhibition, % at 10 µM; 2.1% of 190,000 active; in the data active means inhibition above about 58%; tested in S. cerevisiae
# * marks the source's active call; other numbers are inactive results; x = no result shown. Hits are enriched below; roughly 4.8% of the tested compounds scored in any of these assays.
SMILES,CSC inhib,Mot1-301 SUMO,T cruzi inh,Beta apoptosis,Efflux pump inh,WT yeast gro inh
O=C1C=C(Nc2ccccc2C(=O)O)c2ccccc2C1=O,52,-19,6,8,0,x
C=C(C)c1cccc(C(C)(C)NC(=O)Nc2ccc(Cl)cn2)c1,-1,3,8,-5,0,74*
CN(CC1CCCO1)S(=O)(=O)c1ccc(C(=O)Nc2nc(-c3ccccn3)cs2)cc1 (configuration not stated),70,187,x,104*,0,12
COc1ccc(C(=O)N2N=C3CC(C)(C)OCC3C2c2ccccc2)cc1 (configuration not stated),-7,1,4,-18,0,-5
COc1ccc(-c2ccc(C)cc2)cc1[C@H]1[C@@H]2C=CCC[C@@]2(C)C(=O)N1Cc1ccccc1,115*,-16,32,4,0,x
COc1ccc(/C=N/n2c(=O)[nH]c3c([nH]c4ccc(Br)cc43)c2=O)cc1CN1CCOCC1,-16,-11,-2,7,0,-3
O=C(COC(=O)c1ccc(Cl)c(S(=O)(=O)NCc2ccccc2)c1)NCC1CCCO1 (configuration not stated),-12,-1,4,-1,0,-6
CC(=O)Nc1ccc(S(=O)(=O)NC2CC2)cc1,-8,-7,-8,-2,0,x
CCOc1ccc(/C=N/NC(=O)c2[nH]ncc2Br)c(O)c1,87*,-15,55*,77*,1,49
NC(=O)C1(N2CCCCC2)CCN(c2nc(-c3ccc(Br)cc3)cs2)CC1,19,215,60*,-2,0,65*
CCCOc1ccc(-c2csc(N)n2)cc1[N+](=O)[O-],-4,113,2,1,0,76*
CCOc1ccccc1CN1CCN(CC2=Cc3cc(OC)ccc3OC2)CC1CCO (configuration not stated),7,42,55*,-4,0,x
CCC(=O)N1CCC2(CC1)Oc1ccc(Cl)cc1C(=O)C21CC(c2cccnc2)=NO1 (configuration not stated),3,-18,2,-4,0,x
O=C(c1cc2ccccc2o1)N1CCN(c2ccccc2Cl)CC1,-1,4,-1,-5,0,75*
O=C(CCN1CCOCC1)NNC(=O)c1ccc([N+](=O)[O-])cc1[N+](=O)[O-],-17,14,x,2,0,x
CCOC(=O)[C@@H]1[C@H]2COc3cc(OC)ccc3[C@H]2N2C(=O)N(c3ccc(C(F)(F)F)cc3)C(=O)[C@]12C,102*,8,x,108*,0,x
Cc1cccc(C2c3[nH]c4ccccc4c3CCN2Cc2cccn2-c2ncccn2)c1 (configuration not stated),18,4,58*,19,0,8
CCCCNC(=O)C1=C(N)C(C(=O)Nc2ccc(C)c(S(=O)(=O)N3CCCCC3)c2)SC1=Nc1ccc(C)cc1C (configuration not stated),33,-27,6,0,0,60*
CN(c1ccccc1)S(=O)(=O)c1ccc(C(=O)Nc2nnc(C3CC3)s2)cc1,-7,-13,-2,-3,0,x
N#CCCN(Cc1ccccc1)C(=O)c1cccs1,-13,2,-10,-6,0,x
COc1cccc(OC)c1C(=O)OCC(=O)NC(=O)NCc1ccccc1,1,321,0,5,0,-9
CCCC(=O)N(c1ccc(C(=O)O)cc1)c1nc(-c2ccccc2)c(C)s1,-1,8,-10,-2,0,-4
COc1ccc(C(C)(C)C)cc1NC(=O)Nc1ccc2c(c1)OCO2,83*,-4,32,5,0,68*
C=CCNCCCOc1ccc(Cl)cc1C(C)(C)C,104*,3,17,-4,0,75*
CCOC(=O)c1c(CN2CCN(Cc3ccccc3)CC2)n(C)c2cc(Br)c(OC)cc12,x,-4,32,4,0,95*
SMILES,CSC inhib,Mot1-301 SUMO,T cruzi inh,Beta apoptosis,Efflux pump inh,WT yeast gro inh
Cc1ccc(-n2nc(-c3ccc(OC(F)(F)F)cc3)cc2N)cc1C,41,3,-26,x,0,x
O=C(COC(=O)c1ccccc1Cc1ccccc1)Nc1ccc(SC(F)F)cc1,37,24,-14,0,0,70*
COc1ccc(N2C(=NC(=O)CCC3CCCC3)SC3CS(=O)(=O)CC32)cc1 (configuration not stated),-14,-7,10,-2,0,x
Cc1ccccc1-n1nc2c(c1NC(=O)c1cc3ccccc3o1)CS(=O)(=O)C2,-5,13,-2,-2,0,x
CCc1ccc(/C=C2\SC(=S)N(CCCC(=O)Nc3ccccn3)C2=O)cc1,6,1,62*,-7,0,-5
Cc1ccc(N=Nc2c(C)[nH]n(C(N)=S)c2=O)cc1C,-11,9,13,28,0,60*
Cc1ccc(Cl)cc1Nc1nc(-c2sc(NC(=O)c3ccccc3)nc2C)cs1,2,-39,1,10,0,-8
CCCCOc1cccc(-c2cc(C(=O)NNC(=S)NCC)c3ccccc3n2)c1,12,-11,-4,24,0,-8
O=C(/C=N/O)NCCN1CCCCC1,-5,-21,1,-4,0,59*
CCOC(=O)CNC(=O)N1CCCC(Cc2ccccc2)(C(=O)OCC)C1 (configuration not stated),9,-13,5,-1,0,x
CCOC(=O)c1ccc(CNCc2ccc(C)cc2)cc1,-3,1,1,-1,0,4
O=[N+]([O-])c1ccc(O)c(/C=N/n2cnnc2)c1,x,21,-14,-3,0,-3
CCn1c(-c2cc(-c3ccc(C)c(C)c3)nc3ccccc23)n[nH]c1=S,-4,9,22,9,0,58*
CCOc1ccc2nc(NC(=O)C3CCCN(S(=O)(=O)c4cccc5nonc45)C3)sc2c1 (configuration not stated),0,-10,57*,10,0,24
OCCCNc1cc(-c2ccccc2)nc2cc(-c3ccc(F)cc3)nn12,83*,14,19,18,0,x
CC1=NN(c2ccccc2)C(=O)/C1=C\C=C1/N(C)c2ccccc2C1(C)C,46,212,12,21,0,38
Cc1onc(-c2ccccc2)c1C(=O)N/N=C/c1cccc(O)c1,-15,-21,-33,-1,0,9
CCn1c(=O)c(C(=O)NCc2ccccc2OC)c(O)c2ccccc21,76*,12,-6,-4,0,x
CCOCCc1c(O)nc(SCC(=O)N2CCOCC2)[nH]c1=O,0,-2,1,x,0,x
Cc1ccc(NC2(c3nnnn3-c3c(C)cccc3C)CCCCC2)cc1,29,21,43,10,0,82*
CC1CCCN(C(=O)c2cc(S(=O)(=O)N3CCCCC3)c[nH]2)C1 (configuration not stated),-10,61,-10,0,0,x
N#CC1=C(N)C2=CCCC[C@H]2[C@H](c2ccc(Br)cc2)C1(C#N)C#N,1,-23,x,3,0,68*
COc1cc(C(=O)OC2CC3CCC2(C)C3(C)C)ccc1OC(C)=O (configuration not stated),81*,-2,30,x,0,73*
COc1ccc(Cl)cc1Nc1nc(-c2cccnc2)cs1,41,36,56*,-4,0,x
Cc1oc(-c2ccccc2)[n+]([O-])c1C,-22,-8,-12,0,0,69*
